Assay results from ChEMBL document CHEMBL4261516, “Design, synthesis and pharmacological evaluation of new 2-oxo-quinoline derivatives containing α-aminophosphonates as potential antitumor agents” (Medchemcomm, 2017).

Experiments:
[1] = tested on: SK-OV-3; assay: Cytotoxicity against human SKOV3 cells after 48 hrs by MTT assay; assay type: functional, cell-based; details: SK-OV-3, 48 h
Method in brief: (§1)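 HepG2, SK-OV-3, NCI-H460 and HL 7702 lines grown as monolayers in DMEM with 10% FBS plus penicillin/streptomycin at 37 °C, 5% CO2. Exponentially growing cells were seeded and exposed to the indicated concentrations for 48 h. MTT was then added for 4 h at 37 °C, formazan was dissolved in DMSO, and OD was read at 490 nm. Each concentration was run in triplicate wells, with three independent runs per line.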

[2] = tested on: HepG2; assay: Cytotoxicity against human HepG2 cells after 48 hrs by MTT assay; assay type: functional, cell-based; details: HepG2, 48 h; method in brief: as §1
[3] = tested on: L02; assay: Cytotoxicity against human HL-7702 cells after 48 hrs by MTT assay; assay type: cell-based; details: L02, 48 h; method in brief: as §1
[4] = tested on: NCI-H460; assay: Cytotoxicity against human NCI-H460 cells after 48 hrs by MTT assay; assay type: functional, cell-based; details: NCI-H460, 48 h; method in brief: as §1

SMILES	IC50 [1]	IC50 [2]	IC50 [3]	IC50 [4]
CCOP(=O)(OCC)C(Nc1ccc(C)cc1)c1cc2ccccc2[nH]c1=O (configuration not stated)	66.8 µM	67.3 µM	> 100 µM	> 100 µM
CCCCNC(c1cc2cc(C)ccc2[nH]c1=O)P(=O)(OCC)OCC (configuration not stated)	130 µM	39.2 µM	> 100 µM	> 100 µM
O=Cc1cc2cc3c(cc2[nH]c1=O)OCO3	> 200 µM	> 200 µM	> 100 µM	> 200 µM
CCOP(=O)(OCC)C(Nc1cccc(C)c1)c1cc2cc3c(cc2[nH]c1=O)OCO3 (configuration not stated)	> 100 µM	> 100 µM	> 100 µM	> 100 µM
CCOP(=O)(OCC)C(Nc1ccc(C(F)(F)F)cc1)c1cc2cc(C)ccc2[nH]c1=O (configuration not stated)	191 µM	68.1 µM	> 100 µM	> 100 µM
CCOP(=O)(OCC)C(Nc1cccc(C)c1)c1cc2cc(OC)ccc2[nH]c1=O (configuration not stated)	73 µM	45.5 µM	> 100 µM	> 100 µM
CCOP(=O)(Cc1ccc(/N=C/c2cc3cc(OC)ccc3[nH]c2=O)cc1)OCC	53 µM	17.3 µM	> 100 µM	> 100 µM
CCOP(=O)(OCC)C(Nc1ccc(F)cc1)c1cc2ccccc2[nH]c1=O (configuration not stated)	41 µM	37.2 µM	> 100 µM	> 100 µM
CCOP(=O)(OCC)C(Nc1ccc([N+](=O)[O-])cc1)c1cc2cc3c(cc2[nH]c1=O)OCO3 (configuration not stated)	28.2 µM	44 µM	> 100 µM	> 100 µM
CCCCNC(c1cc2cc3c(cc2[nH]c1=O)OCO3)P(=O)(OCC)OCC (configuration not stated)	37.2 µM	46.3 µM	> 100 µM	47.9 µM
Cc1ccc2[nH]c(=O)c(C=O)cc2c1	> 200 µM	> 200 µM	> 100 µM	> 200 µM
CCOP(=O)(OCC)C(Nc1ccc([N+](=O)[O-])cc1)c1cc2ccccc2[nH]c1=O (configuration not stated)	30 µM	75.2 µM	> 100 µM	> 100 µM
O=c1[nH]cc(F)c(=O)[nH]1 [FLUOROURACIL]	26.3 µM	–	58.7 µM	–
CCOP(=O)(Cc1ccc(/N=C/c2cc3cc4c(cc3[nH]c2=O)OCO4)cc1)OCC	47.9 µM	28.9 µM	> 100 µM	> 100 µM
CCOP(=O)(OCC)C(Nc1ccc(F)cc1)c1cc2cc(OC)ccc2[nH]c1=O (configuration not stated)	270 µM	58.9 µM	> 100 µM	> 100 µM
CCOP(=O)(OCC)C(Nc1ccc(C(F)(F)F)cc1)c1cc2ccccc2[nH]c1=O (configuration not stated)	25.8 µM	39.1 µM	> 100 µM	> 100 µM
CCOP(=O)(OCC)C(Nc1ccc(F)cc1)c1cc2cc3c(cc2[nH]c1=O)OCO3 (configuration not stated)	26.2 µM	38 µM	> 100 µM	59.6 µM
CCOP(=O)(OCC)C(Nc1cccc(C)c1)c1cc2ccccc2[nH]c1=O (configuration not stated)	56 µM	65.5 µM	> 100 µM	> 100 µM

SMILES	IC50 [1]	IC50 [2]	IC50 [3]	IC50 [4]
CCOP(=O)(OCC)C(Nc1ccc(C)cc1)c1cc2cc(C)ccc2[nH]c1=O (configuration not stated)	37.2 µM	37.6 µM	> 100 µM	> 100 µM
O=Cc1cc2ccccc2[nH]c1=O	> 200 µM	> 200 µM	> 100 µM	> 200 µM
CCOP(=O)(OCC)C(Nc1ccccc1)c1cc2ccccc2[nH]c1=O (configuration not stated)	54.1 µM	46.3 µM	> 100 µM	> 100 µM
CCCCNC(c1cc2cc(OC)ccc2[nH]c1=O)P(=O)(OCC)OCC (configuration not stated)	58.2 µM	43.2 µM	> 100 µM	> 100 µM
CCOP(=O)(OCC)C(Nc1ccc(F)cc1)c1cc2cc(C)ccc2[nH]c1=O (configuration not stated)	30.3 µM	46.2 µM	> 100 µM	> 100 µM
CCOP(=O)(OCC)C(Nc1ccccc1)c1cc2cc3c(cc2[nH]c1=O)OCO3 (configuration not stated)	65 µM	45.2 µM	> 100 µM	> 100 µM
CCOP(=O)(OCC)C(Nc1ccc([N+](=O)[O-])cc1)c1cc2cc(C)ccc2[nH]c1=O (configuration not stated)	> 200 µM	35.6 µM	> 100 µM	> 100 µM
CCOP(=O)(OCC)C(Nc1ccccc1)c1cc2cc(C)ccc2[nH]c1=O (configuration not stated)	69.4 µM	39.6 µM	> 100 µM	> 100 µM
CCOP(=O)(OCC)C(Nc1cccc(C)c1)c1cc2cc(C)ccc2[nH]c1=O (configuration not stated)	342 µM	46 µM	> 100 µM	> 100 µM
CCOP(=O)(OCC)C(Nc1ccc([N+](=O)[O-])cc1)c1cc2cc(OC)ccc2[nH]c1=O (configuration not stated)	25.1 µM	20.8 µM	> 100 µM	44.6 µM
COc1ccc2[nH]c(=O)c(C=O)cc2c1	> 200 µM	> 200 µM	> 100 µM	> 200 µM
CCOP(=O)(OCC)C(Nc1ccc(C(F)(F)F)cc1)c1cc2cc(OC)ccc2[nH]c1=O (configuration not stated)	102 µM	40.1 µM	> 100 µM	> 100 µM
CCOP(=O)(OCC)C(Nc1ccc(C)cc1)c1cc2cc(OC)ccc2[nH]c1=O (configuration not stated)	60 µM	57.6 µM	> 100 µM	> 100 µM
CCOP(=O)(OCC)C(Nc1ccc(C(F)(F)F)cc1)c1cc2cc3c(cc2[nH]c1=O)OCO3 (configuration not stated)	22.4 µM	79 µM	> 100 µM	> 100 µM
CCCCNC(c1cc2ccccc2[nH]c1=O)P(=O)(OCC)OCC (configuration not stated)	38.3 µM	61.4 µM	> 100 µM	> 100 µM
CCOP(=O)(Cc1ccc(/N=C/c2cc3ccccc3[nH]c2=O)cc1)OCC	36 µM	17.9 µM	> 100 µM	57.9 µM
CCOP(=O)(OCC)C(Nc1ccccc1)c1cc2cc(OC)ccc2[nH]c1=O (configuration not stated)	54.7 µM	60.8 µM	> 100 µM	> 100 µM
CCOP(=O)(OCC)C(Nc1ccc(C)cc1)c1cc2cc3c(cc2[nH]c1=O)OCO3 (configuration not stated)	48.9 µM	43.1 µM	> 100 µM	> 100 µM
